Screens as filed in PubChem.
Ecoli rRNA inh = reduced GFP signal of wild-type E. coli, primary screen, bacterial rRNA inhibitor project, GFP/RFP fluorescence, OD600, single point; GFP signal change (wild-type ribosome), % (concentration not given with the values); AID 720706, 2013; 1.6% of 350,000 active; E. coli WT GFP vs humanized-ribosome RFP mutants, 24 h; stronger effect = lower value; DMSO median 0, no signal -100;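 active = significant combined selectivity score with lowered wild-type GFP, culture density cut under 30%, mutant RFP and density less affected; inactive = any of these conditions unmet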
S100A4 inh HTS = inhibitors of S100A4-myosin IIA peptide binding, primary screen, biochemical, fluorescence polarization, TAMRA-MyoIIA peptide | inhibition, % at 10.7 µM | Protein S100-A4 (Homo sapiens), P26447 | 0.14% of 360,000 active;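 active = mean inhibition of at least 70% across replicates, with every replicate also reaching that level; inconclusive = mean inhibition reaches 70% but some replicates fall short; inactive = mean inhibition below 70%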
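Assay system: human S100A4 monomer with TAMRA-labelled myosin IIA peptide / Buffer or medium: Calcium-containing HEPES buffer, pH 7.2 / Reagent: TAMRA-labelled myosin IIA heavy-chain peptide probe, 5 nM / Compound: one dose per compound / Timing: polarization read 5 min after assay mix addition, stable 5–60 min / Benchmarks: neutral control DMSO, positive control TFP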
Cneo AK release = Cryptococcus neoformans cell lysis inducers, primary screen, AK release luminescence, single concentration. C. neoformans lysis, adenylate kinase release luminescence, 4 h; normalised: neutral wells 0, clomiphene wells 100. lysis activity, % at 15 µM. 0.2% of 360,000 active;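 active = mean lysis activity across replicates of at least 80%, whatever share of replicates individually reach that level; inactive = mean lysis activity below 80%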
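Material: C. neoformans cells; Schedule: 4 h static compound exposure, 37 °C, read 1 h post-reagent; Measured by: adenylate kinase release luminescence; Read-out: signal increase indicating cell lysis; Controls: Clomiphene as positive lysis control.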
MLL AF4-AF9 inh = inhibitors of AF4 peptide binding to AF9, primary screen, biochemical, AlphaScreen, biotin-AF4 peptide, FLAG-AF9, single point; inhibition, % at 10 µM; 0.47% of 350,000 active;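 active = every replicate reaching a set inhibition limit, whatever the replicate mean, cut at about 25% in these data; inconclusive = mean inhibition reaches that limit but some replicates miss it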;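 note: 0% = plate neutral control median and 100% = total signal loss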
Target sequence (P42568 whole entry, looked up): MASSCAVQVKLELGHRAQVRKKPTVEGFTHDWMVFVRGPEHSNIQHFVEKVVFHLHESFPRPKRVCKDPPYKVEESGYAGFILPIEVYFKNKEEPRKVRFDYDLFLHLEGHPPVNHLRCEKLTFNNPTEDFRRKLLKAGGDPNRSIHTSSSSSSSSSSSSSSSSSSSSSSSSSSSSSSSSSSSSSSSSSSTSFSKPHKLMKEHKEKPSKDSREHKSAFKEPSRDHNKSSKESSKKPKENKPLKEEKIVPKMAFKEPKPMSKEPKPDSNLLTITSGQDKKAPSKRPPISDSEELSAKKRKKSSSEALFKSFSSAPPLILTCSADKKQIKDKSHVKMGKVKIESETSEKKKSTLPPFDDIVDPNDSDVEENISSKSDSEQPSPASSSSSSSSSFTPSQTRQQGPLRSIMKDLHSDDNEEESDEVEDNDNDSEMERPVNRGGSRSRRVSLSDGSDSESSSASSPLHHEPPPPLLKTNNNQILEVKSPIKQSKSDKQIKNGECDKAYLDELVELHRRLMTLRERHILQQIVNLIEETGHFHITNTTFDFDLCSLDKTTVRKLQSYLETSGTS
PfHsp90 set2 = growth inhibition of PfHsp90-expressing yeast, primary screen, antimalarial PfHsp90 inhibitor project, S. cerevisiae, BacTiter-Glo luminescence, single point, set 2. AID 504621, 2011. inhibition, % at 9.4 µM. 0.32% of 310,000 active. BacTiter-Glo ATP, 48 h; yeast lacking PDR1 and PDR3 efflux regulators;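 active = every replicate shows inhibition above about 80%, whatever the replicate mean, limit read from the data; inconclusive = mean inhibition reaches the set limit but some replicate falls short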;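 note: 0% = DMSO neutral controls and 100% = 20 µM radicicol positive controls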
DENV2 CPE rescue = inhibitors of DENV2 cytopathic effect, primary screen, cell-based, plate reader, single concentration; 1.7% of 350,000 active; CPE inhibition, % at 9.99 µM; DENV2-infected cells, cytopathic effect rescue; AID 651640, 2012; in the data active = CPE inhibition above about 20%, passing the limit was not always enough; inconclusive = no clear call, values can overlap the other calls; tested in BHK-21 cells;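 note: 0% = median of neutral control wells and 100% = median of positive control wells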
The depositor's hits bear a star; ? = inconclusive; · = no result given; ! = not active in a repeat. Hits are enriched below; roughly 3.2% of the tested compounds scored in any of these assays.

SMILES	Ecoli rRNA inh	S100A4 inh HTS	Cneo AK release	MLL AF4-AF9 inh	PfHsp90 set2	DENV2 CPE rescue
CCC1=C(OC(=O)N(CC)CC)N2C(=O)OC(=NCC(=O)OC)[C@]2(C)[C@H]2C1=CC[C@H]1C(=O)N(C)C(=O)[C@H]12	15	12	0	-2	11	·
OC[C@@H]1[C@@H](c2ccccc2)C2(CN(Cc3nccs3)C2)N1Cc1cccnc1	1	6	·	10	·	84*
Cc1cc(SCC(=O)c2ccccc2)n2ncc(-c3ccccc3)c2n1	-51*	-11	·	-5	1	-4
CN1CCN(C(=O)[C@H]2[C@H](CO)[C@H]3Cn4c(ccc(-c5cccnc5)c4=O)[C@H]3N2CC2CC2)CC1	3	-20	-7	-1	·	8
CC(C)(C)c1ccc(C(=O)O/N=C(\N)c2ccccc2)cc1	-51	-6	-4	-1	7	-5
CC(C)CC#Cc1ccc2c(c1)O[C@@H](CN(C)Cc1cncnc1)[C@H](C)CN([C@@H](C)CO)S2(=O)=O	-23	65	-6	8	·	24*
O=[N+]([O-])c1ccccc1C=NNC(=S)NN=Cc1ccccc1[N+](=O)[O-]	-20*	3	2	2	·	-5
O=C(O)CCSc1nc2ccccc2n1-c1ccccc1	-24*	1	1	0	-31	0
O=C(Oc1c(Cl)cc(Cl)c2cccnc12)c1cccc([N+](=O)[O-])c1	·	·	·	·	107*	·
C(=N\Nc1nc(Nc2ccccc2)nc(N2CCCCC2)n1)/c1ccco1	-38*	-4	·	?	·	0
O=C(CN1CCOCC1)N1CCCCN2[C@H](CO)[C@@H](c3ccc(C#Cc4ccccc4F)cc3)[C@H]2C1	9	10	-2	0	·	27*
C[C@H](NC(=O)C[C@H]1CC[C@H](NC(=O)Nc2ccc3c(c2)OCO3)[C@H](CO)O1)c1ccccc1	1	22	2	-1	·	-2
C[C@H]1CN([C@@H](C)CO)C(=O)Cc2cc(NS(C)(=O)=O)ccc2O[C@@H]1CN(C)Cc1ccc(Cl)c(Cl)c1	-13	-6	112*!	-1	8	-13
O=C(CN(Cc1ccccc1)S(=O)(=O)c1ccccc1)N/N=C/c1ccccc1[N+](=O)[O-]	-19*	2	0	3	17	-2
CO[C@@H]1CN(C)C(=O)c2cc(NS(=O)(=O)c3cn(C)cn3)ccc2OC[C@H](C)N(CCC(F)(F)F)C[C@H]1C	-2	·	·	·	·	·
COc1ccccc1CNC(=O)C[C@H]1CC[C@@H]2[C@H](COC[C@H](O)CN2Cc2cccc(-c3ccncc3)c2)O1	-4	·	2	·	·	2
CN(C)CC(=O)Nc1ccc2c(c1)[C@@H]1C[C@H](CC(=O)NCCN3CCCCC3)O[C@@H](CO)[C@@H]1O2	2	-22	0	3	·	4
Cn1c(/C(C#N)=C/c2cccc(O)c2)nc2ccccc21	-24*	5	0	4	8	-2
COc1ccc2c3c([nH]c2c1)[C@H](CO)N(Cc1cccc(F)c1)CC31CN(Cc2ccccn2)C1	-4	4	·	13	·	23*
C[C@H](NC(=O)[C@@H]1[C@@H](CO)[C@@H]2Cn3c(cccc3=O)[C@H]1N2Cc1cccnc1)c1ccccc1	-1	-8	1	-1	·	-5
C[C@@H]1CN([C@H](C)CO)C(=O)c2cc(NC(=O)CCC(F)(F)F)ccc2O[C@@H](C)CCCCO[C@H]1CN(C)C(=O)CCC(F)(F)F	-5	14	1	-1	·	8
CCC1CCCCN1C(=O)c1cc(COc2ccc3ncccc3c2)on1 (configuration not stated)	-30*	-12	·	1	·	-1
COc1ccccc1C#Cc1ccc2c(c1)[C@H]1[C@H](CCN1S(=O)(=O)c1ccc(C)cc1)[C@H](CO)N2	0	·	-10	·	·	-7
C[C@@H]1CN([C@H](C)CO)C(=O)c2cc(NC(=O)C3CCCCC3)ccc2O[C@@H](C)CCCCO[C@@H]1CN(C)Cc1ccc(C(F)(F)F)cc1	-5	·	0	·	·	-1
CCCCCC[N+](C)(C)CC/C=C1/c2ccccc2Sc2ccc(Cl)cc21	-46	-2	·	22	-10	0
SMILES	Ecoli rRNA inh	S100A4 inh HTS	Cneo AK release	MLL AF4-AF9 inh	PfHsp90 set2	DENV2 CPE rescue
C[C@H](CO)N1C[C@H](C)[C@H](CN(C)S(=O)(=O)c2cccs2)Oc2ncccc2C1=O	6	-4	-7	0	·	37*
C[C@@H]1CN([C@@H](C)CO)C(=O)c2cccc(NC(=O)Nc3ccc(F)cc3)c2O[C@@H]1CN(C)C	3	3	-4	-2	·	-6
CNC[C@H]1Oc2cc(C#Cc3ccc(OC)cc3)ccc2S(=O)(=O)N([C@@H](C)CO)C[C@@H]1C	1	55	0	10	·	33*
O=C(NNC(=O)c1ccccc1O)c1ccc(-c2ccc([N+](=O)[O-])cc2)o1	-25*	0	·	0	·	-4
C[C@H](CO)N1C[C@H](C)[C@H](CN(C)CC2CC2)Oc2cc(C#CC3CC3)ccc2S1(=O)=O	-4	-5	-5	8	·	5
C[C@H](CO)N1C[C@H](C)[C@@H](CN(C)S(=O)(=O)c2cccs2)OCCCC[C@H](C)Oc2ccc(NS(C)(=O)=O)cc2C1=O	-6	106*	-1	-7	·	6
O=C1c2ccccc2C(Nc2ccccc2F)N1c1cccnc1 (configuration not stated)	1	-1	0	-2	4	-1
C[C@@H]1CN([C@H](C)CO)C(=O)c2cccc(NC(=O)C3CCCCC3)c2O[C@H]1CN(C)S(=O)(=O)c1ccccc1	2	2	-1	-8	·	-5
CO[C@@H]1CN(C)C(=O)c2ccc(NC(=O)C3CCC3)cc2OC[C@H](C)N(Cc2nccs2)C[C@H]1C	-6	-13	0	-1	·	27*
COc1ccc2c3c([nH]c2c1)[C@@H](CO)NCC31CCN(C(=O)C2CCCC2)CC1	-2	0	·	-1	·	78*
CC(C)c1ccc(/C=C/C(=O)Nc2nc3ccc([N+](=O)[O-])cc3s2)cc1	·	·	12	·	-7	·
O=C(NC1CCCCC1)[C@@H]1[C@@H](CO)[C@@H]2Cn3c(cccc3=O)[C@H]1N2Cc1cccnc1	2	10	45	1	·	136*
CCOc1ccc(/C=N/NC(=O)c2cc(-c3cccn3C)n[nH]2)cc1	-26*	-3	·	3	10	-5
COc1ccc(NS(=O)(=O)c2cc([N+](=O)[O-])ccc2NN=Cc2ccccc2OCC(=O)O)cc1	-32*	-1	8	7	·	-1
S=c1[nH]nc([C@@H]2C[C@H]2c2ccccc2)n1-c1ccccc1	·	·	0	·	3	·
